Assay results reported in ChEMBL document CHEMBL4387760, “Synthesis of oxytocin derivatives lipidated via a carbonate or carbamate linkage as a long-acting therapeutic agent for social impairment-like behaviors” (Bioorg Med Chem, 2019).
Active and inactive are the calls of the source. The calls are words filed in the database; no cut-off is given here.

What was measured:
[1] = test system: Mus musculus; assay: Improvement in paternal nurturing behavior in CD38 knock out Slc:ICR mouse sire model of autism spectrum disorder assessed as parental scores to retrieve pups by sires at 100 ng/100 g, ip administered as single dose measured after 30 mins by parental retrieval test (reference value: 0 +/- 0 No units); type: functional
[2] = test system: Mus musculus; assay: Improvement in paternal nurturing behavior in CD38 knock out Slc:ICR mouse sire model of autism spectrum disorder assessed as parental scores to retrieve pups by sires at 100 ng/100 g, ip administered as single dose measured after 6 hrs by parental retrieval test; type: functional, organism-based
Procedure, shortened: (§1)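 This time-course test used CD38KOCC sires (Slc:ICR) paired with females. Each received a single ip dose of 100 ng/100 g body weight in PBS, with PBS as vehicle control. Paternal pup-retrieval scores were recorded at successive times after injection, including 6, 12, 24 and 48 h. Treatment effects were analysed by two-way ANOVA.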

[3] = test system: Mus musculus; assay: Improvement in paternal nurturing behavior in CD38 knock out Slc:ICR mouse sire model of autism spectrum disorder assessed as parental scores to retrieve pups by sires at 100 ng/100 g, ip administered as single dose measured after 24 hrs by parental retrieval test (reference value: 0 +/- 0 No units); type: functional
[4] = molecular target: Vasopressin V1a receptor (Homo sapiens, UniProt P37288); assay: Agonist activity at human V1A receptor expressed in HEK293 cells assessed as intracellular calcium level measured at 3 secs interval for 5 mins by fura-2/AM dye based micro spectrofluorometric method; type: functional, cell-based
Vasopressin V1a receptor, sequence (P37288 whole entry): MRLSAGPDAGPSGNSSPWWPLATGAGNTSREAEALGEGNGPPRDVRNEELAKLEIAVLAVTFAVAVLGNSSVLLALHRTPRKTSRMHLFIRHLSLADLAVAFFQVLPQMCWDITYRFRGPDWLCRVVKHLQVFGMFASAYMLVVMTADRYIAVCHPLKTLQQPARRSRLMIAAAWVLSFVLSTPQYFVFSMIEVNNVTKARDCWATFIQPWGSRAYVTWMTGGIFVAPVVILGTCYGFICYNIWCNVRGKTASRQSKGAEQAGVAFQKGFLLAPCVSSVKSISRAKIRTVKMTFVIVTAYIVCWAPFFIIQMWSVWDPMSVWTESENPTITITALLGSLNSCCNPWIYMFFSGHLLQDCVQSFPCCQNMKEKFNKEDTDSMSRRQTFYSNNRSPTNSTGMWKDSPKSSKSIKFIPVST
Procedure, shortened: (§2)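 HEK-293 cells stably expressing the receptor (G418-selected) were loaded with fura-2/AM for 30 min at 37 °C and washed in HEPES-buffered saline, pH 7.4. Fluorescence was read at 37 °C with 340/380 nm excitation, and F340/F380 was normalized to the 10 s baseline. Responses were expressed as % of the OT maximum (OTR) or the AVP maximum (V1A), with EC50 from 3 independent experiments at 20 cells/dish.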

[5] = molecular target: T1, Vasopressin V1b receptor (Homo sapiens, UniProt P47901); assay: Agonist activity at human V1B receptor expressed in HEK293 cells assessed as intracellular calcium level measured at 3 secs interval for 5 mins by fura-2/AM dye based micro spectrofluorometric method; type: functional, cell-based
T1 sequence (P47901 whole entry): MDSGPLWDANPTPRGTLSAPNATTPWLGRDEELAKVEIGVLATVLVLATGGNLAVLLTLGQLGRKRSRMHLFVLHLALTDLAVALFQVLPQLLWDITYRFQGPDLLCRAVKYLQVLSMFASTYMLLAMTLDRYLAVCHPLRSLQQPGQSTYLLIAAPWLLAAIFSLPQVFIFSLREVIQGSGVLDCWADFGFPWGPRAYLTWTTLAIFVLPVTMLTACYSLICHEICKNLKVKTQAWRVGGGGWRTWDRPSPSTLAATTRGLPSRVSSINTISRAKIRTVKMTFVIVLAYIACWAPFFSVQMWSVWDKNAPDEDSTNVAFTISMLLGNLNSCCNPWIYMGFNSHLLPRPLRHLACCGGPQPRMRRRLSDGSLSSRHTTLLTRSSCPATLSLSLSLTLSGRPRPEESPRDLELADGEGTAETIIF

[6] = molecular target: T2, Oxytocin receptor (Homo sapiens, UniProt P30559); assay: Agonist activity at human OTR receptor expressed in HEK293 cells assessed as intracellular calcium level measured at 3 secs interval for 5 mins by fura-2/AM dye based micro spectrofluorometric method; type: functional, cell-based; procedure, shortened: as §2
T2 sequence (P30559 whole entry): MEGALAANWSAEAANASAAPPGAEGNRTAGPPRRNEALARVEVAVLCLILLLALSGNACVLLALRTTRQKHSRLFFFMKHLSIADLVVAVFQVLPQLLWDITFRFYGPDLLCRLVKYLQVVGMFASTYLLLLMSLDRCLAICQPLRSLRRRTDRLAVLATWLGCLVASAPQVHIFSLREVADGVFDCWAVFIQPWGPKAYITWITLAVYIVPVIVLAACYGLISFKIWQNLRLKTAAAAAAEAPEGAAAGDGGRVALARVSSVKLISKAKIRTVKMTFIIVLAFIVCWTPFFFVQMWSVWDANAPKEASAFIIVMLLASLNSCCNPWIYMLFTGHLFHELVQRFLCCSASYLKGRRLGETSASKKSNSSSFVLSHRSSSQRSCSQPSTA

[7] = molecular target: T3, Oxytocin receptor (Homo sapiens) (UniProt P30559); assay: Agonist activity at human OTR receptor expressed in HEK293 cells measured at 3 secs interval for 5 mins by fura-2/AM dye based micro spectrofluorometric method relative to OT; type: cell-based
T3 sequence (whole entry): T2 sequence (P30559 whole entry)
Procedure, shortened: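 HEK-293 cells stably expressing human OTR (G418-selected) were loaded with fura-2/AM (final […] as printed) at 37 °C for 30 min, then washed in HEPES-buffered saline, pH 7.4. F340/F380 ratio was read every 3 s for 5 min at 37 °C, normalized to 10-s pre-application baseline, as % of maximal OT response. Three independent experiments, 20 cells per dish; EC50 derived.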

[8] = test system: Mus musculus; assay: Improvement in paternal nurturing behavior in CD38 knock out Slc:ICR mouse sire model of autism spectrum disorder assessed as increase in parental scores to retrieve pups by sires at 100 ng/100 g, ip administered as single dose measured after 48 hrs by parental retrieval test; type: functional, organism-based; procedure, shortened: as §1
[9] = test system: Mus musculus; assay: Improvement in paternal nurturing behavior in CD38 knock out Slc:ICR mouse sire model of autism spectrum disorder assessed as increase in parental scores to retrieve pups by sires at 100 ng/100 g, ip administered as single dose measured after 24 hrs by parental retrieval test; type: functional, organism-based
[10] = test system: Mus musculus; assay: Improvement in paternal nurturing behavior in CD38 knock out Slc:ICR mouse sire model of autism spectrum disorder assessed as increase in parental scores to retrieve pups by sires at 100 ng/100 g, ip administered as single dose measured after 12 hrs by parental retrieval test; type: functional, organism-based; procedure, shortened: as §1

SMILES	Activity [1]	Activity [2]	Activity [3]	EC50 [4]	EC50 [5]	EC50 [6]	Emax [7]	Activity [8]	Activity [9]	Activity [10]
CC[C@H](C)[C@@H]1NC(=O)[C@H](Cc2ccc(O)cc2)NC(=O)[C@@H](N)CSSC[C@@H](C(=O)N2CCC[C@H]2C(=O)N[C@@H](CC(C)C)C(=O)NCC(N)=O)NC(=O)[C@H](CC(N)=O)NC(=O)[C@H](CCC(N)=O)NC1=O [OXYTOCIN]	5.3	inactive	0							
CCCCCCCCCCCCCCCOC(=O)Oc1ccc(C[C@@H]2NC(=O)[C@@H](NC(=O)CCCCCCCCCCCCCCC)CSSC[C@@H](C(=O)N3CCC[C@H]3C(=O)N[C@@H](CC(C)C)C(=O)NCC(N)=O)NC(=O)[C@H](CC(N)=O)NC(=O)[C@H](CCC(N)=O)NC(=O)[C@H]([C@@H](C)CC)NC2=O)cc1	3.9		2.9	> 100 µM	> 100 µM	> 100 µM	0%			
CCCCCCCCCCCCCCCCOC(=O)Oc1ccc(C[C@@H]2NC(=O)[C@@H](NC(=O)CCCCCCCCCCCCCCC)CSSC[C@@H](C(=O)N3CCC[C@H]3C(=O)N[C@@H](CC(C)C)C(=O)NCC(N)=O)NC(=O)[C@H](CC(N)=O)NC(=O)[C@H](CCC(N)=O)NC(=O)[C@H]([C@@H](C)CC)NC2=O)cc1	2		5.2	> 100 µM	> 100 µM	> 100 µM	0%	inactive	Active	Active
CCCCCCCCCCCCCCCCNC(=O)Oc1ccc(C[C@@H]2NC(=O)[C@@H](NC(=O)CCCCCCCCCCCCCCC)CSSC[C@@H](C(=O)N3CCC[C@H]3C(=O)N[C@@H](CC(C)C)C(=O)NCC(N)=O)NC(=O)[C@H](CC(N)=O)NC(=O)[C@H](CCC(N)=O)NC(=O)[C@H]([C@@H](C)CC)NC2=O)cc1	1.9		3.4	> 100 µM	> 100 µM	> 100 µM	0%			
CCCCCCCCCCCCCCCNC(=O)Oc1ccc(C[C@@H]2NC(=O)[C@@H](NC(=O)CCCCCCCCCCCCCCC)CSSC[C@@H](C(=O)N3CCC[C@H]3C(=O)N[C@@H](CC(C)C)C(=O)NCC(N)=O)NC(=O)[C@H](CC(N)=O)NC(=O)[C@H](CCC(N)=O)NC(=O)[C@H]([C@@H](C)CC)NC2=O)cc1	2		3.1	> 100 µM	> 100 µM	> 10 µM				
CCCCCCCCCCCCCCCC(=O)N[C@H]1CSSC[C@@H](C(=O)N2CCC[C@H]2C(=O)N[C@@H](CC(C)C)C(=O)NCC(N)=O)NC(=O)[C@H](CC(N)=O)NC(=O)[C@H](CCC(N)=O)NC(=O)[C@H]([C@@H](C)CC)NC(=O)[C@H](Cc2ccc(OC(=O)NCCCCCCCCCCCCCC)cc2)NC1=O	3.3		3.6	> 100 µM	> 100 µM	> 100 µM	0%			
CCCCCCCCCCCCCCCC(=O)N[C@H]1CSSC[C@@H](C(=O)N2CCC[C@H]2C(=O)N[C@@H](CC(C)C)C(=O)NCC(N)=O)NC(=O)[C@H](CC(N)=O)NC(=O)[C@H](CCC(N)=O)NC(=O)[C@H]([C@@H](C)CC)NC(=O)[C@H](Cc2ccc(OC(=O)OCCCCCCCCCCCCCC)cc2)NC1=O	6.8		3.1	> 100 µM	> 100 µM		15.3%			
